# Assay results: ChEMBL document CHEMBL4513216, “Probing the Open Global Health Chemical Diversity Library for Multistage-Active Starting Points for Next-Generation Antimalarials” (ACS Infect Dis, 2020)
# Test: Toxicity liver stage against HepG2, at 10uM
# Type: cell-based
# Set-up: test concentration 10 uM, cell line HepG2-A16-CD81EGFP
# Conditions: human, HepG2-A16-CD81EGFP cells; read-out: INHIBITION
# Procedure, shortened: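 Uninfected HepG2-A16-CD81EGFP cells, 3 × 10^3 per well, 1536-well, plated on prespotted compound at 10 μM final, parasite-free screening media added to match infected plates; puromycin 10 μM positive, DMSO 0.5% negative; run in parallel with 48 h PbLuc assay at 37 °C, 5% CO2; viability by CellTiter-Glo luminescence, normalized to controls.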
smiles,measurement,value
CNC(=O)C1CNCCN1C(=O)c1ccc(C(F)(F)F)nc1C (stereo not given),cytotoxicity at 10 µM,-4.7%
Cc1nc(N)c2ccc(C3CCCN3)nc2n1 (stereo not given),cytotoxicity at 10 µM,3.67%
CCN(C(=O)COc1nc(C(C)(C)C)no1)C1CC1,cytotoxicity at 10 µM,3.2%
CCOc1nnc(CN(C)C2CCCN(c3cccnn3)C2)s1 (stereo not given),cytotoxicity at 10 µM,-17.3%
Cc1nc(N)cc(NCc2csc(N(C)C)n2)n1,cytotoxicity at 10 µM,-5.2%
O=C(NCC1CCOC1)c1ccc(-c2ccccc2)[nH]c1=O (stereo not given),cytotoxicity at 10 µM,-18.3%
OC(CN(Cc1ccccc1)Cc1ccon1)c1cccs1 (stereo not given),cytotoxicity at 10 µM,-0.359%
CN1CCN([C@@H]2CN(C(=O)c3cc4cccc(F)c4[nH]3)C[C@H]2O)CC1,cytotoxicity at 10 µM,-6.81%
Cc1nn(-c2ccccc2)c(C)c1CC(=O)NC1CC(=O)N(C)C1 (stereo not given),cytotoxicity at 10 µM,6.08%
Cc1ccc(CC(=O)N2Cc3nccn3CC(Cn3cccn3)C2)cc1 (stereo not given),cytotoxicity at 10 µM,-10.5%
Cc1nc(CNC(=O)Nc2ccc(N(C)C)nc2)sc1C,cytotoxicity at 10 µM,-0.222%
Cc1cc(N2CCCC(c3nncn3C3CC3)C2)ncn1 (stereo not given),cytotoxicity at 10 µM,-6.48%
CN1CCCC2(CCN(C(=O)Cn3ncc4ccccc4c3=O)C2)C1=O (stereo not given),cytotoxicity at 10 µM,1.57%
Cc1cc(N2CCC(n3cc(CCCO)nn3)CC2)ccn1,cytotoxicity at 10 µM,3.6%
Cc1nc(C2CCCN(C(=O)c3c(C)nn4cccnc34)C2)no1 (stereo not given),cytotoxicity at 10 µM,-7.62%
COCCNc1cc(-c2ccccc2C(=O)O)c2cc[nH]c2n1,cytotoxicity at 10 µM,2.13%
COCCN(CCOC)C(=O)c1ccc(Cn2nc(C)cc2C)cc1,cytotoxicity at 10 µM,-5.15%
Cn1cc(CN2CCOC(c3nccnc3-c3cccc(F)c3)C2)cn1 (stereo not given),cytotoxicity at 10 µM,8.12%
Cn1ccnc1CN1CCN(Cc2noc(-c3ccccc3)n2)CC1,cytotoxicity at 10 µM,1.08%
Cc1cc(NCCNS(=O)(=O)c2cn(C)nc2C)c2ccccc2n1,cytotoxicity at 10 µM,1.78%
CC(C)CCN(c1cn[nH]c1)S(=O)(=O)c1cccc(C#N)c1,cytotoxicity at 10 µM,7.95%
CCC(C)NC(=O)NCCC(=O)N1CCN(c2ccccn2)CC1 (stereo not given),cytotoxicity at 10 µM,4.22%
CCC1CN(C(=O)Nc2cnc3c(cnn3C(C)C)c2)CCO1 (stereo not given),cytotoxicity at 10 µM,-9.46%
Cc1nn(CC(=O)Nc2ccc(F)cc2)c(N)c1C#N,cytotoxicity at 10 µM,13.3%
Cn1ccn2ncc(C(=O)NCc3cccnc3N3CCCC(O)C3)c12 (stereo not given),cytotoxicity at 10 µM,-8.01%
Cn1nc(N2CCCC(C(=O)Nc3nc4ccccc4s3)C2)ccc1=O (stereo not given),cytotoxicity at 10 µM,27.6%
CCC[C@H]1CN(S(C)(=O)=O)C[C@@H]1NC(=O)Cc1ccc(F)cc1C,cytotoxicity at 10 µM,-7.13%
CN(C)S(=O)(=O)N1C[C@H]2CCC[C@@]2(COCc2ccccn2)C1,cytotoxicity at 10 µM,0.718%
O=C(Cc1ccccc1F)N1CCN(C(=O)c2ccoc2)CC1,cytotoxicity at 10 µM,1.16%
CCN1CCC2(CC1)CC(COC)N(Cc1csc(C)n1)C2 (stereo not given),cytotoxicity at 10 µM,6.68%
COCCc1noc(CN2CCCC2c2c(C)nn(C)c2Cl)n1 (stereo not given),cytotoxicity at 10 µM,-7.71%
Cc1c(C(C)N)cnn1-c1cccc2ccccc12 (stereo not given),cytotoxicity at 10 µM,10.7%
Cc1[nH]c2c(C)ccc(C)c2c1CC(=O)NC1CCCNC1=O (stereo not given),cytotoxicity at 10 µM,-0.274%
CN(C)CCN(Cc1cccc(F)c1)C(=O)c1ccn(C)c(=O)c1,cytotoxicity at 10 µM,-3.92%
CCc1csc(C2CCCN(C(=O)c3cc(C4CC4)[nH]n3)C2)n1 (stereo not given),cytotoxicity at 10 µM,-1.22%
CN(Cc1ccc(C2CC(=O)Nc3cc4[nH]ncc4cc32)o1)S(C)(=O)=O (stereo not given),cytotoxicity at 10 µM,34.1%
Cc1nocc1C(=O)N1CCc2c(CN(C)C)nn(C)c2C1,cytotoxicity at 10 µM,-0.567%
CC(=O)Cn1cc(C#N)c(=O)c2cc(Br)ccc21,cytotoxicity at 10 µM,-7.06%
Cc1noc(CCCC(=O)N2CCCCC2c2nccs2)n1 (stereo not given),cytotoxicity at 10 µM,-87.5%
CCc1nc(-c2ccnc(N3CCNCC3)n2)no1,cytotoxicity at 10 µM,11.9%
Cc1cc(NC(=O)CN2CCN(c3nccs3)C(C)C2)no1 (stereo not given),cytotoxicity at 10 µM,-9.66%
CC(=O)N(Cc1ncc(C)o1)C1CCN(Cc2sc(C)nc2C)C1 (stereo not given),cytotoxicity at 10 µM,-19.8%
O=C1[C@H]2CN(Cc3ccoc3)C[C@H]2CN1CCN1CCCC1,cytotoxicity at 10 µM,1.05%
COCCn1ccc2ccc(C(=O)O)cc21,cytotoxicity at 10 µM,-9.13%
CC(C)NC(=O)N1CCN(C(=O)c2ccco2)CC2(CC(=O)N(C)C2)C1 (stereo not given),cytotoxicity at 10 µM,6.15%
O=C(CN1CC(c2nc(C3CC3)no2)C1)NCc1ccc(F)cc1,cytotoxicity at 10 µM,0.291%
CCC(Nc1cccc(OC)c1)C(=O)NCc1ccc2c(c1)OCO2 (stereo not given),cytotoxicity at 10 µM,-1.11%
COc1ccc(CN2CCC(C(N)=O)CC2)cc1SC(F)(F)F,cytotoxicity at 10 µM,-20.3%
Cc1cc(C(=O)NCc2ccnc(N3CCOCC3)c2)c(C)s1,cytotoxicity at 10 µM,-0.426%
COc1ccccc1CN1CCCC(n2cccn2)C1 (stereo not given),cytotoxicity at 10 µM,2%
Cn1cc(C(=O)N2CCN(c3ccccc3)CC2)ccc1=O,cytotoxicity at 10 µM,-0.408%
CCCn1ncc(C(=O)NCCc2[nH]nc3c2CCCC3)c1C,cytotoxicity at 10 µM,-6.63%
O=c1c(=CS(=O)(=O)Nc2ccc(Br)cc2)[nH]c(=O)n2cccc12,cytotoxicity at 10 µM,-9.95%
COc1ccnc(N2CCN(C(=O)c3ccn(C)c(=O)c3)CC2)n1,cytotoxicity at 10 µM,-13.7%
COC1CN(C(=O)CC(C)C)CCC(=O)N(C)c2ccccc21 (stereo not given),cytotoxicity at 10 µM,-2.72%
O=C1CCCN1CCCC(=O)N1CCC2(CC1)[C@H](O)C[C@@H]2O,cytotoxicity at 10 µM,-2.38%
CN(C)c1nccc(N(C)C2CCCCC2)n1,cytotoxicity at 10 µM,-6.37%
COc1cccc(N2CC3(CCN(c4cc(OC)ncn4)C3)CC2=O)c1 (stereo not given),cytotoxicity at 10 µM,21.7%
CS(=O)(=O)NC[C@]12COC[C@H]1CN(C(=O)CCc1ccccc1)C2,cytotoxicity at 10 µM,-1.23%
CS(=O)(=O)Cc1cc(F)ccc1NCc1nnsc1Cl,cytotoxicity at 10 µM,-12.2%
Cc1nc(CNCC2CCCN(C(=O)OC(C)(C)C)C2)cs1 (stereo not given),cytotoxicity at 10 µM,-18.2%
CC(C)CC(O)C1CCN(C(=O)c2coc(CN3CCOCC3)c2)CC1 (stereo not given),cytotoxicity at 10 µM,-7.27%
COc1ccc(Cl)cc1C(=O)N1C[C@H](C(C)C)[C@@H](N)C1,cytotoxicity at 10 µM,1.17%
COCc1nc2n(n1)CCCC2Nc1nc(C)ns1 (stereo not given),cytotoxicity at 10 µM,-3.32%
CCN(Cc1ccc2c(c1)OCO2)C(=O)Cn1cccnc1=O,cytotoxicity at 10 µM,-2.27%
CC(C)NC(=O)NCc1ccnc(N(C)C)n1,cytotoxicity at 10 µM,-3.63%
COc1nccc(N2CC[C@H](CO)[C@@H](O)C2)c1C#N,cytotoxicity at 10 µM,-141%
CC(C(=O)Nc1cc(F)ccc1F)N1CCN(Cc2ncc[nH]2)CC1 (stereo not given),cytotoxicity at 10 µM,-15.8%
O=C(c1ccncc1)N1CCCC(c2cc(C(F)F)n3ncnc3n2)C1 (stereo not given),cytotoxicity at 10 µM,-4.45%
Cc1nn(C)c(N(C)C)c1CNC1CCc2c(F)cccc21 (stereo not given),cytotoxicity at 10 µM,-5.87%
COCCN(C)C(C(=O)O)c1ccc(F)c(C)c1 (stereo not given),cytotoxicity at 10 µM,1.87%
COCC1CN(C(=O)Cc2ccsc2)Cc2c1cnn2C (stereo not given),cytotoxicity at 10 µM,-67%
c1ccc(-c2noc(CN3CCOC(Cn4cccn4)C3)n2)nc1 (stereo not given),cytotoxicity at 10 µM,-15%
CNC(=O)CN1C(=O)CCC12CCCN(Cc1ccccn1)C2 (stereo not given),cytotoxicity at 10 µM,4.5%
O=C(Cn1nnn(-c2cccs2)c1=O)NCC1CCOC1 (stereo not given),cytotoxicity at 10 µM,-40.4%
CC(C)c1nc(CN(C)Cc2ccc(O)c(Cl)c2)cs1,cytotoxicity at 10 µM,-7.27%
Cc1nc(N2CCN(C(=O)NCc3cscn3)CC2)sc1C,cytotoxicity at 10 µM,-11.3%
O=c1c2cccc(F)c2ncn1CCN1CCOCC1,cytotoxicity at 10 µM,2.53%
Cc1n[nH]c(C)c1CCC(=O)NCC1CCOc2ccccc2C1 (stereo not given),cytotoxicity at 10 µM,-45.6%
COc1cccc(CN2CC(O)CN(C(=O)C(C)(C)C)CC2=O)c1OC (stereo not given),cytotoxicity at 10 µM,-57.6%
CCC[C@H]1CN(c2nccc(OC)n2)C[C@@H]1NS(=O)(=O)N(C)C,cytotoxicity at 10 µM,-140%
COCC(=O)NCc1cc(=O)n2c(n1)CN(Cc1ccccc1)CCC2,cytotoxicity at 10 µM,-103%
Cc1ccc(CN2C[C@H]3C[C@H](C(=O)NCC4CC4)N(C)[C@H]3C2)o1,cytotoxicity at 10 µM,-3.13%
NC1(C(=O)NCC2CCCN(Cc3ccccc3F)C2)CCCC1 (stereo not given),cytotoxicity at 10 µM,-43.2%
CC(C)n1c2ccccc2c2c1cc(C(=O)NC1CC1)n2C(=O)N(C)C,cytotoxicity at 10 µM,-109%
CC(=O)N1CCCc2sc(C(=O)Nc3ccc(C)nc3)nc21,cytotoxicity at 10 µM,7.46%
CN1CCN2C(=O)N(C3CCOCC3)C[C@H]2C1,cytotoxicity at 10 µM,0.523%
Cc1ccccc1C(C#N)NC(=O)c1cccc2c1OCCO2 (stereo not given),cytotoxicity at 10 µM,-3.38%
CC(Oc1ccccc1C(F)(F)F)C(=O)NCCC(=O)N(C)C (stereo not given),cytotoxicity at 10 µM,-4.25%
CCC(=O)N1CCCC(C(=O)c2cnn(-c3ccc(F)cc3)c2N)C1 (stereo not given),cytotoxicity at 10 µM,4.57%
O=C(Cc1ccc(F)cc1)N1C[C@H]2CCN[C@H]2C1,cytotoxicity at 10 µM,2.26%
Cc1nccnc1N1Cc2cnn(Cc3ccc(F)cc3)c2C1,cytotoxicity at 10 µM,2.45%
N#Cc1cccn(CCOc2ccc(Cl)cc2)c1=O,cytotoxicity at 10 µM,18.6%
CCN1CCN(C2CCN(C(C(N)=O)c3ccc(F)cc3)CC2)C1=O (stereo not given),cytotoxicity at 10 µM,-20%
O=C(Cc1ccccn1)N1CCN(C(=O)c2cccc3[nH]ncc23)CC1,cytotoxicity at 10 µM,-2.48%
CCNc1cc2c(nn1)CCN(C(=O)C1COc3ccccc3C1)C2 (stereo not given),cytotoxicity at 10 µM,-4.83%
Cc1ccc(C(N)=O)cc1NCCOc1cccc(C#N)c1,cytotoxicity at 10 µM,2.87%
CCn1c(Cn2cncn2)nnc1C1CCN(Cc2ccncc2)CC1,cytotoxicity at 10 µM,12.3%
Cc1ccc2nc(C)c(C)c(C(=O)N3CCN(c4nccs4)CC3)c2c1,cytotoxicity at 10 µM,3.96%
O=C1NCCCc2[nH]c(Cc3cccc(F)c3)nc21,cytotoxicity at 10 µM,-3.47%
O=C(NCC(O)c1ccc(F)c(F)c1)c1ccccc1F (stereo not given),cytotoxicity at 10 µM,-3%
Cc1cccc(OCC(=O)NS(=O)(=O)Cc2ccccc2)c1,cytotoxicity at 10 µM,0.224%
O=C1NCCO[C@H]2CN(C(=O)CCc3ccccc3Cl)CC[C@@H]12,cytotoxicity at 10 µM,1.96%
CCn1nc(C)c(C(=O)N2C[C@@H](CN(C)C)[C@@H](CO)C2)c1C,cytotoxicity at 10 µM,0.44%
CS(=O)(=O)c1nccn1CCOc1ccccc1F,cytotoxicity at 10 µM,4.05%
CC(C)c1cc(C(F)(F)F)n2nc(C3CCN(S(C)(=O)=O)C3)cc2n1 (stereo not given),cytotoxicity at 10 µM,-1.14%
CNC(=O)[C@H]1C[C@@H]2CN(S(=O)(=O)c3cccc(F)c3)C[C@@H]2N1C,cytotoxicity at 10 µM,-4.94%
Cn1nc2c(cc1=O)CN(Cc1nc(-c3ccsc3)no1)CC2,cytotoxicity at 10 µM,-2.21%
CCc1cc(=O)n(CC(=O)N2CCC(C)CC2)c(-c2cccc(F)c2)n1,cytotoxicity at 10 µM,7.63%
Cc1cccc(Nc2cc(C3CCCN(CC(N)=O)C3)ccn2)n1 (stereo not given),cytotoxicity at 10 µM,12.3%
